The data set is described as follows: Toxicity liver stage against HepG2, at 10uM. Format: cell-based. Set-up: test concentration 10 uM, cell line HepG2-A16-CD81EGFP. Conditions: human, HepG2-A16-CD81EGFP cells; read-out: INHIBITION
In a few lines: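 Uninfected HepG2-A16-CD81EGFP cells, 3 × 10^3 per well, 1536-well, plated on prespotted compound at 10 μM final, parasite-free screening media added to match infected plates; puromycin 10 μM positive, DMSO 0.5% negative; run in parallel with 48 h PbLuc assay at 37 °C, 5% CO2; viability by CellTiter-Glo luminescence, normalized to controls.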
Consider `CC1(C)[C@H](Cc2cc(CO)on2)C[C@@H]1NCc1ccc(CO)o1`, for which the cytotoxicity at 10 µM was -12.4%.

`CC(C)NC(=O)N1C[C@@H](F)[C@@H](OCc2nc3ccccc3o2)C1`: the cytotoxicity at 10 µM is 8.16%. The same measure for `COc1ncc(C(=O)NCc2ccc(Br)cc2)cn1`: 48.6%. The same measure for `O=C1CCCN1C(CNS(=O)(=O)C1CC1)Cc1cccc(F)c1` (centres undefined): 1.49%; for `CC(=O)Nc1ccc2c(c1)C1(CCOCC1)C(=O)N2c1ccsc1`: 5.56%; for `Cc1ccc(CC(=O)N2CC[C@@H]3NC(=O)CC[C@@H]32)cc1`: 1.49%. As for `CN(C)CCN1CCOC2(CCN(c3nccs3)CC2)c2ccccc21`, the figure is -1.99%; as for `CC(C)CN1CCC2(Cc3ccccc3NC2=O)C1` (centres undefined), 6.86%; as for `O=C1CC(c2cccs2)Cc2[nH]c(=O)c(C(=O)NC3CCCC3)cc21` (centres undefined), 80.5%. Take `Cc1cc(-c2cnc(N3CCC(O)CC3)nc2C(C)C)on1`: the cytotoxicity at 10 µM was found to be 66.4%. `NC(=O)CN1CCCC(c2cncc(Nc3ncccn3)n2)C1` (centres undefined): the cytotoxicity at 10 µM was -2.61%. Turning to `CCS(=O)(=O)N1CCC(C(=O)NC(Cc2ccsc2)c2nccs2)CC1` (centres undefined), the cytotoxicity at 10 µM was -2.72%. Take `C[C@]1(O)CN(CCO)CC[C@@H]1Oc1cccc(F)c1`: the cytotoxicity at 10 µM is -6%. The same measure for `Cc1ncsc1-c1nnc(C2CCN(Cc3ccccc3F)CC2)o1`: -10.2%. The same measure for `CC(=O)NC[C@]1(O)CCN(C(=O)c2ccc3c(c2)OCO3)C[C@H]1O`: -9.91%. As for `Cn1nc(C2CCNCC2)c2c(C(=O)NC3CC3)cc(C3CC3)nc21`, the figure is 16.2%; as for `Cc1ccc(N2CCC(Nc3ccc4nnc(C)n4n3)CC2)nc1`, 8.56%; as for `CN1CCN(C(=O)c2cn(-c3ccc(C(F)(F)F)cn3)nn2)CC1`, -63%. Take `Cc1ccc(OCC(=O)Nc2ccc(S(C)(=O)=O)cc2)cc1C`: the cytotoxicity at 10 µM is -2.4%. As for `COc1ccc(C(C)=O)cc1CN1CCn2cccc2C1C` (centres undefined), the figure is -6.62%; as for `CC(C)(O)CN1CCN(C(=O)c2cnn(-c3ccccc3F)c2)CC1`, -3.8%. The same measure for `c1cnnc(N2CCCC(NCc3nc(-c4ccsc4)no3)C2)c1` (centres undefined): 7.79%. The same measure for `Cc1cccc(C(=O)N2CCCN(CCCSCC#N)CC2)c1`: -150%. For `COC(=O)c1ccc(CNC(=O)Nc2ccc(=O)n(C)c2)cc1`, the cytotoxicity at 10 µM is -6.8%. `c1cnc2nc(N3CCCC3c3nnc4n3CCCCC4)ccc2n1` (centres undefined): the cytotoxicity at 10 µM is 4.21%. The same measure for `OC1CCN(c2ccc(CNc3nc4ccccc4s3)cc2F)CC1`: 1.71%; for `NC(=O)C1=NC2=NS(=O)(=O)c3ccccc3N2N1Cc1ccc(Cl)cc1`: 1.75%. For `CC(=O)N(CCc1ccccc1)CC(=O)NC(C)(C)C#N`, the cytotoxicity at 10 µM is 8.06%. As for `CN(Cc1ccc(Cl)s1)C(=O)Nc1ccc(N(C)C)nc1`, the cytotoxicity at 10 µM was -1.73%. For the compound `CCN(C(=O)CCOC)C(c1ccc(Cl)cc1)c1ccccn1` (centres undefined), the cytotoxicity at 10 µM was 1.88%.

As for `CNS(=O)(=O)CCCN(C)Cc1cc(C)ccc1OC`, the cytotoxicity at 10 µM is -61%. As for `COc1cc(F)c(NCc2nc3ccccc3n2C)cc1OC`, the figure is 26.5%; as for `CC(C)(C)c1nc(CN(Cc2cccs2)C2CCS(=O)(=O)C2)cs1` (centres undefined), 16%. As for `CN1CCN(Cc2cnc3n2CCN(C(=O)c2ccoc2)C3)CC1`, the cytotoxicity at 10 µM is -80.7%.

`COCC1CN(C(=O)CC2Cc3ccccc3C2)Cc2c1cnn2C` (centres undefined): the cytotoxicity at 10 µM is -75.4%. The same measure for `CC(=O)N1CCC2(CCCN(Cc3ccc(Cl)c(C(F)(F)F)c3)C2)C1` (centres undefined): 3.22%; for `CC(CN1CCCCCC1)NCc1cc(-c2ccco2)on1` (centres undefined): 1.56%; for `Cc1ncc2c(c1-c1noc(-c3cscn3)n1)CCNC2`: -3.37%. With `COc1cc(Cc2nc3c([nH]2)CC(C)(C)CNC3=O)cc(OC)c1`, the cytotoxicity at 10 µM was -6.27%. On to `Cn1ncc(N2CCC(CNC3Cc4ccccc4C3)C2)cc1=O` (centres undefined), for which the cytotoxicity at 10 µM was -6%. As for `O=C(CSCC1CC1)N1CCCN(c2ccc(F)cc2)CC1`, the figure is -4.43%. `COCCC1(C(=O)O)CCCN(C(=O)c2cc(Cl)ccc2F)C1` (centres undefined): the cytotoxicity at 10 µM was -2.79%. As for `O=C(NCc1nnc2n1CCCC2)c1ccc(C2CCCO2)s1` (centres undefined), the figure is 15.7%; as for `COCC(=O)N1C[C@H]2CNC[C@@]2(C(=O)NCc2cc(C)n[nH]2)C1`, 8.29%; as for `N[C@@H]1c2ccccc2C2(CCN(c3cc(C(F)(F)F)ccn3)CC2)[C@H]1O`, 0.106%. In the case of `Cc1cc(C(=O)N2C[C@H]3CCC[C@@]3(CO)C2)c2ccc(F)cc2n1`, the cytotoxicity at 10 µM came out at 5.78%.

`Cc1ccc2nc(C)c(C)c(C(=O)N[C@H]3COC[C@@H]3N3CCCC3)c2c1`: the cytotoxicity at 10 µM was -45.8%. The same measure for `CC(c1ccncn1)N(C)Cc1cc2cc3c(cc2[nH]c1=O)OCO3` (centres undefined): 9.83%. On to `CCc1nn(C)c(Cl)c1CN1C[C@@H](NC(=O)N(C)C)[C@H](C(C)C)C1`, for which the cytotoxicity at 10 µM came to 11.4%. As for `COc1cccc(NC(=O)NCC2CCCN(C3CCOCC3)C2)c1` (centres undefined), the figure is -2.48%. Regarding `O=C(NCCC1CCCCO1)c1cc(COc2cncc(Cl)c2)on1` (centres undefined), the cytotoxicity at 10 µM was -1.73%. Consider `Cc1ccccc1N1CCCN(C(=O)CCc2cccnc2)CC1`, for which the cytotoxicity at 10 µM was -9.2%. The same measure for `C[C@@H]1CN(Cc2nc(C(N)=O)no2)CC[C@@]1(O)C1CCOCC1`: -38.5%; for `COc1nc2c(cc1C(=O)N1CCCOC(Cn3cccn3)C1)CCC2` (centres undefined): -52.1%; for `O=C1NC(c2cccnc2)=NC12CCN(CCCc1ccccc1)CC2`: 1.68%. As for `O=C(NCCC1COc2ccccc2O1)c1ccc(N2CC(O)C2)nc1` (centres undefined), the figure is 72.1%.

Take `Cc1cc(N(C)Cc2ncc[nH]2)nc(-c2ccccc2)n1`: the cytotoxicity at 10 µM is 1.68%.

As for `Cc1ccc(C(=O)N(C)CCCc2cnn(C)c2)cc1N1CCNC1=O`, the cytotoxicity at 10 µM is -4.39%.

Regarding `CCC[C@H]1CN(Cc2cc(C)no2)C[C@@H]1NC(=O)C1(COC)CCC1`, the cytotoxicity at 10 µM worked out at 3.06%. `CCc1ccccc1OCCN(C)C(=O)CN1CCCC1`: the cytotoxicity at 10 µM is -50.4%. `COCc1cc(NCCCSc2nnc(C)s2)ncn1`: the cytotoxicity at 10 µM came out at 11.6%.

Regarding `CCCc1nc(C)cc(N2CCNC(C(=O)NCc3cccnc3)C2)n1` (centres undefined), the cytotoxicity at 10 µM is -7%. The same measure for `Cc1nc(N(C)C2CCCCC2)ncc1C(C)NC(=O)c1cscn1` (centres undefined): -134%; for `CCC(=O)N1CCc2nc3cc(OC)c(OC)cc3c(=O)n2CC1`: 2.65%. The same measure for `COc1ccc(C2=CCN(C(=O)C3CCS(=O)(=O)C3)CC2)cc1` (centres undefined): -7.45%; for `COc1ccc(-c2nc(CN3CCN(CCO)CC3)co2)cc1`: -0.0868%. The same measure for `O=C(c1cnccn1)N1CCN(Cc2csc(-c3ccccc3)n2)CC1`: -3.32%. Consider `Cn1ccc(C(=O)N2CCN(c3cc(C#N)ccn3)CC2)cc1=O`, for which the cytotoxicity at 10 µM is -14.2%. As for `Cc1cnn(C2CCCN(C(=O)c3cc(C4CC4)on3)C2)c1` (centres undefined), the figure is -11.4%; as for `Cc1noc(C2CCN(C(=O)c3ccc(NC4CC4)nc3)CC2)n1`, -7.1%.

On to `Cn1cc(CCNC(=O)NCc2nnc3n2CCC3)cn1`, for which the cytotoxicity at 10 µM is -6.08%. The same measure for `CCCc1nc(CN2CCOC(CNc3cccnn3)C2)cs1` (centres undefined): -6.71%; for `CN(C(=O)c1cccc2[nH]ncc12)C1CCN(c2ccccn2)CC1`: 7.31%; for `CC1CCCCN1C(=O)c1nc2c(n1C(C)C)CCN(C)C2` (centres undefined): 18.2%.

In the case of `Cc1ccc(CN2CCc3c(COCC4CC4)nn(C)c3C2)s1`, the cytotoxicity at 10 µM came to 6.35%. `c1cnc(N2CCC3(COCc4cnc(-c5cccnc5)nc43)C2)nc1` (centres undefined): the cytotoxicity at 10 µM came to 2.57%. As for `N#Cc1ccc(N2CCC3(CC2)CC(OCc2cccnc2)CO3)cc1` (centres undefined), the figure is 38.8%; as for `CS(=O)(=O)N1CCC2(CCN(C(=O)c3cccnc3)CC2)C1`, 3.59%. Turning to `COCCNC(=O)[C@H]1C[C@@H]2CCN(CCc3ccccc3)C[C@H]2O1`, the cytotoxicity at 10 µM is -70.3%. As for `CCOCC1CN(C2CCCC2)Cc2cnn(CC3CCOCC3)c21` (centres undefined), the figure is -9.13%; as for `N#Cc1cccc(CN2CCn3cc(Cn4cccn4)nc3C2)c1`, -0.501%.

In the case of `c1ccc(CO[C@@H]2CN(Cc3nccs3)[C@@H]3COC[C@@H]32)nc1`, the cytotoxicity at 10 µM is -104%. As for `COCC(=O)NCc1cc(=O)n2c(n1)CN(C)CCC2`, the figure is -103%; as for `CN1CCN(c2ncc3c(c2C(=O)O)CCN(C2CCOC2)C3)CC1` (centres undefined), 6.96%; as for `O=C([C@H]1C[C@H]2OCC[C@H]2N(Cc2ccccc2F)C1)N1CCCCO1`, -72.2%.

Take `Cc1cccc(CN2CCOC3(CCCN(CC(=O)N(C)C)C3)C2)n1` (centres undefined): the cytotoxicity at 10 µM is -106%.

As for `Cc1ccc(CNCc2ccc(N3CCC(CO)CC3)nc2)c(C)c1`, the cytotoxicity at 10 µM was found to be 1.37%. The same measure for `c1cncc(N2CCOCC3(CCCN(Cc4cccs4)C3)C2)c1` (centres undefined): 14.8%; for `Cc1nccc(NCc2cncc3c2CCN(S(C)(=O)=O)C3)n1`: -99.4%. As for `CC(C)N1CCO[C@@H]2CN(C(=O)Cc3cccs3)CC[C@@H]2C1`, the figure is -120%. Take `CC(C)OCc1ncn2c1CN(Cc1ccoc1)CCC2`: the cytotoxicity at 10 µM was -75.7%. As to `O=C(Nc1ccccc1)[C@H]1C[C@H]2CN(Cc3cccnc3)C[C@@H]1O2`, the cytotoxicity at 10 µM is -80%. As for `CC(C)CN1C[C@@H]2C[C@H](C(=O)NCc3cccnc3)[C@H](C1)O2`, the figure is 2.5%; as for `CC1(C)[C@@H]2CC=C(CN3CCCn4nc(CCC(=O)O)cc4C3)[C@H]1C2`, -40.2%.

(Values after ChEMBL document CHEMBL4513216, “Probing the Open Global Health Chemical Diversity Library for Multistage-Active Starting Points for Next-Generation Antimalarials” (ACS Infect Dis, 2020).)
